Where “and” joins values, the source holds several entries; their conditions need not be identical. Equal values may be shown once.
Tested on: U2OS
Assay: Multiplex assay against U2OS
Type: toxicity, cell-based
Details: human
How it was run: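 Live cells carried four stains from seeding: Hoechst33342, BioTracker Green Microtubule Cytoskeleton Dye, MitoTracker Red and Annexin V Alexa Fluor 680. They were imaged on a CQ1 microscope at 37°C and 5% CO2 after compound addition. Using CellPathfinder machine-learning gating, cells were split into Hoechst high-intensity objects or normal cells, normal cells into healthy, pyknosed or fragmented nuclei, and pyknosed cells into mitotic or apoptotic; tubulin, mitochondrial-mass and membrane-permeability phenotypes are per cents of healthy-nucleus cells.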

[1] = 12 h, 1 µM, compound concentration 1 uM, replicate 1
[2] = 12 h, 1 µM, compound concentration 1 uM, replicate 2
[3] = 12 h, 10 µM, compound concentration 10 uM, replicate 1
[4] = 12 h, 10 µM, compound concentration 10 uM, replicate 2
[5] = 24 h, 1 µM, compound concentration 1 uM, replicate 1
[6] = 24 h, 1 µM, compound concentration 1 uM, replicate 2
[7] = 24 h, 10 µM, compound concentration 10 uM, replicate 1
[8] = 24 h, 10 µM, compound concentration 10 uM, replicate 2
[9] = 48 h, 10 µM, compound concentration 10 uM, replicate 1
[10] = 48 h, 10 µM, compound concentration 10 uM, replicate 2

In the case of `C[C@@]1(C(=O)Nc2ccc(F)nc2)CCCN1c1nc(Nc2cc(C3CC3)n[nH]2)c2cccn2n1` [BMS-754807], the “Population Apoptotic (%)” value [1] is reported as 25%, the “Population Fragmented Nuclei (%)” value [1] is reported as 8% and the “Population Healthy Nuclei (%)” value [1] is reported as 75%. The “Population Hoechst High Intensity Objects (%)” value [1] was 4%, the “Population Membrane Permeable-Phenotype (%)” value [1] was 61% and the “Population Mitochondria Different-Phenotype (%)” value [1] was 10%. The “Population Mitotic Cells (%)” value [1] was 74%, the “Population Normal (%)” value [1] was 95% and the “Population Pyknosed Nuclei (%)” value [1] was 15%. The “Population Tubulin-Different-Phenotype (%)” value [1] was 78%, the “Total Cell Count” value [1] was 181 and the “Population Apoptotic (%)” value [2] was 16%. The “Population Fragmented Nuclei (%)” value [2] was 36%, the “Population Healthy Nuclei (%)” value [2] was 56% and the “Population Hoechst High Intensity Objects (%)” value [2] was 27%. The “Population Membrane Permeable-Phenotype (%)” value [2] was 45%, the “Population Mitochondria Different-Phenotype (%)” value [2] was 25% and the “Population Mitotic Cells (%)” value [2] was 83%. The “Population Normal (%)” value [2] was 72%, the “Population Pyknosed Nuclei (%)” value [2] was 7% and the “Population Tubulin-Different-Phenotype (%)” value [2] was 62%. The “Total Cell Count” value [2] was 117, the “Population Apoptotic (%)” value [3] was 41% and 56% and the “Population Fragmented Nuclei (%)” value [3] was 10% and 4%. The “Population Healthy Nuclei (%)” value [3] was 65% and 86%, the “Population Hoechst High Intensity Objects (%)” value [3] was 6% and 2% and the “Population Membrane Permeable-Phenotype (%)” value [3] was 6% and 9%. For the same compound, the “Population Mitochondria Different-Phenotype (%)” value [3] was 71% and 27%, the “Population Mitotic Cells (%)” value [3] was 58% and 43% and the “Population Normal (%)” value [3] was 93% and 97%. The “Population Pyknosed Nuclei (%)” value [3] was 24% and 8%, the “Total Cell Count” value [3] was 191 and 183 and the “Population Apoptotic (%)” value [4] was 33%. For the same compound, the “Population Fragmented Nuclei (%)” value [4] was 15% and 11%, the “Population Healthy Nuclei (%)” value [4] was 58% and 80% and the “Population Hoechst High Intensity Objects (%)” value [4] was 13% and 9%. For the same compound, the “Population Membrane Permeable-Phenotype (%)” value [4] was 22% and 16%, the “Population Mitochondria Different-Phenotype (%)” value [4] was 70% and 40% and the “Population Mitotic Cells (%)” value [4] was 66%. For the same compound, the “Population Normal (%)” value [4] was 86% and 90%, the “Total Cell Count” value [4] was 53 and 85 and the “Population Apoptotic (%)” value [5] was 38%. For the same compound, the “Population Fragmented Nuclei (%)” value [5] was 15%, the “Population Healthy Nuclei (%)” value [5] was 60% and the “Population Hoechst High Intensity Objects (%)” value [5] was 4%. For the same compound, the “Population Membrane Permeable-Phenotype (%)” value [5] was 63%, the “Population Mitochondria Different-Phenotype (%)” value [5] was 32% and the “Population Mitotic Cells (%)” value [5] was 61%. The “Population Normal (%)” value [5] was 95%, the “Population Pyknosed Nuclei (%)” value [5] was 24% and the “Population Tubulin-Different-Phenotype (%)” value [5] was 78%. For the same compound, the “Total Cell Count” value [5] was 181, the “Population Apoptotic (%)” value [6] was 40% and the “Population Fragmented Nuclei (%)” value [6] was 41%. For the same compound, the “Population Healthy Nuclei (%)” value [6] was 47%, the “Population Hoechst High Intensity Objects (%)” value [6] was 20% and the “Population Membrane Permeable-Phenotype (%)” value [6] was 41%. For the same compound, the “Population Mitochondria Different-Phenotype (%)” value [6] was 30%, the “Population Mitotic Cells (%)” value [6] was 60% and the “Population Normal (%)” value [6] was 79%. For the same compound, the “Population Pyknosed Nuclei (%)” value [6] was 10%, the “Population Tubulin-Different-Phenotype (%)” value [6] was 51% and the “Total Cell Count” value [6] was 114. The “Population Apoptotic (%)” value [7] was 28% and 49%, the “Population Fragmented Nuclei (%)” value [7] was 11% and 15% and the “Population Healthy Nuclei (%)” value [7] was 76% and 54%. For the same compound, the “Population Hoechst High Intensity Objects (%)” value [7] was 5% and 8%, the “Population Membrane Permeable-Phenotype (%)” value [7] was 11% and 8% and the “Population Mitochondria Different-Phenotype (%)” value [7] was 51% and 74%. The “Population Mitotic Cells (%)” value [7] was 71% and 50%, the “Population Normal (%)” value [7] was 94% and 91% and the “Population Pyknosed Nuclei (%)” value [7] was 11% and 30%. For the same compound, the “Total Cell Count” value [7] was 187 and 184, the “Population Fragmented Nuclei (%)” value [8] was 17% and 12% and the “Population Healthy Nuclei (%)” value [8] was 47% and 74%. The “Population Hoechst High Intensity Objects (%)” value [8] was 9% and 11%, the “Population Membrane Permeable-Phenotype (%)” value [8] was 22% and the “Population Mitochondria Different-Phenotype (%)” value [8] was 59% and 45%. For the same compound, the “Population Mitotic Cells (%)” value [8] was 62% and 90%, the “Population Normal (%)” value [8] was 90% and 88% and the “Population Pyknosed Nuclei (%)” value [8] was 34% and 12%. For the same compound, the “Population Tubulin-Different-Phenotype (%)” value [8] was 77% and 28%, the “Total Cell Count” value [8] was 51 and 89 and the “Population Apoptotic (%)” value [9] was 72%. For the same compound, the “Population Fragmented Nuclei (%)” value [9] was 26%, the “Population Healthy Nuclei (%)” value [9] was 21% and the “Population Hoechst High Intensity Objects (%)” value [9] was 11%. The “Population Membrane Permeable-Phenotype (%)” value [9] was 13%, the “Population Mitochondria Different-Phenotype (%)” value [9] was 75% and the “Population Mitotic Cells (%)” value [9] was 27%. The “Population Normal (%)” value [9] was 88%, the “Population Pyknosed Nuclei (%)” value [9] was 52% and the “Population Tubulin-Different-Phenotype (%)” value [9] was 88%. For the same compound, the “Total Cell Count” value [9] was 193, the “Population Apoptotic (%)” value [10] was 66% and the “Population Fragmented Nuclei (%)” value [10] was 25%. For the same compound, the “Population Healthy Nuclei (%)” value [10] was 30%, the “Population Hoechst High Intensity Objects (%)” value [10] was 20% and the “Population Membrane Permeable-Phenotype (%)” value [10] was 91%. For the same compound, the “Population Mitochondria Different-Phenotype (%)” value [10] was 83%, the “Population Mitotic Cells (%)” value [10] was 33% and the “Population Normal (%)” value [10] was 80%. For the same compound, the “Population Pyknosed Nuclei (%)” value [10] was 45%, the “Population Tubulin-Different-Phenotype (%)” value [10] was 91% and the “Total Cell Count” value [10] was 50.
